Reference: ChEMBL document CHEMBL1800027, “Imidazolopiperazines: hit to lead optimization of new antimalarial agents” (J Med Chem, 2011)

Tests used:
[1] = pampa
[2] = Tmax in female CD1 mouse at 30 mg/kg, po by LC/MS/MS analysis; details: in vivo
in vivo [3] = details: female, CD1, mouse, po, 30 mg/kg
Plasmodium berghei [4] = assay: Antimalarial activity against GFP-tagged Plasmodium berghei ANKA infected in NMRI mouse assessed as reduction in parasitemia at 30 mg/kg, po QD administered 24 hrs post infection for 3 days measured on day 4 post infection; format: functional; parameters: scale not given: the % may be the effect or the level left
Plasmodium berghei [5] = assay: Antimalarial activity against GFP-tagged Plasmodium berghei ANKA infected in NMRI mouse assessed as mouse survival at 30 mg/kg, po administered as single dose 24 hrs post infection measured 72 hrs post infection
in vivo [6] = details: female, CD1, mouse, iv, 5 mg/kg
in vivo [7] = details: female, CD1, mouse, iv, 5 mg/kg; remark: listed apart in the source
[8] = Cmax in female CD1 mouse at 30 mg/kg, po by LC/MS/MS analysis; details: in vivo
in vitro [9] = details: human, Caco-2
in vivo [10] = details: female, CD1, mouse, plasma, po, 30 mg/kg
Mus musculus [11] = assay: Oral bioavailability in female CD1 mouse at 30 mg/kg by LC/MS/MS analysis; details: mouse, in vivo
in vivo [12] = details: female, CD1, mouse, plasma, iv, 5 mg/kg
in vivo [13] = details: female, CD1, mouse, iv, 5 mg/kg; remark: listed apart in the source
Plasmodium berghei [14] = assay: Antimalarial activity against GFP-tagged Plasmodium berghei ANKA infected in NMRI mouse assessed as reduction in parasitemia at 30 mg/kg, po administered as single dose 24 hrs post infection measured 72 hrs post infection; format: functional; parameters: scale not given: the % may be the effect or the level left
Plasmodium berghei [15] = assay: Antimalarial activity against GFP-tagged Plasmodium berghei ANKA infected in NMRI mouse assessed as mouse survival at 100 mg/kg, po administered as single dose 24 hrs post infection measured on day 30 post infection
[16] = molecular target: Voltage-gated inwardly rectifying potassium channel KCNH2 (Homo sapiens, UniProt Q12809)
Voltage-gated inwardly rectifying potassium channel KCNH2, sequence (Q12809 whole entry): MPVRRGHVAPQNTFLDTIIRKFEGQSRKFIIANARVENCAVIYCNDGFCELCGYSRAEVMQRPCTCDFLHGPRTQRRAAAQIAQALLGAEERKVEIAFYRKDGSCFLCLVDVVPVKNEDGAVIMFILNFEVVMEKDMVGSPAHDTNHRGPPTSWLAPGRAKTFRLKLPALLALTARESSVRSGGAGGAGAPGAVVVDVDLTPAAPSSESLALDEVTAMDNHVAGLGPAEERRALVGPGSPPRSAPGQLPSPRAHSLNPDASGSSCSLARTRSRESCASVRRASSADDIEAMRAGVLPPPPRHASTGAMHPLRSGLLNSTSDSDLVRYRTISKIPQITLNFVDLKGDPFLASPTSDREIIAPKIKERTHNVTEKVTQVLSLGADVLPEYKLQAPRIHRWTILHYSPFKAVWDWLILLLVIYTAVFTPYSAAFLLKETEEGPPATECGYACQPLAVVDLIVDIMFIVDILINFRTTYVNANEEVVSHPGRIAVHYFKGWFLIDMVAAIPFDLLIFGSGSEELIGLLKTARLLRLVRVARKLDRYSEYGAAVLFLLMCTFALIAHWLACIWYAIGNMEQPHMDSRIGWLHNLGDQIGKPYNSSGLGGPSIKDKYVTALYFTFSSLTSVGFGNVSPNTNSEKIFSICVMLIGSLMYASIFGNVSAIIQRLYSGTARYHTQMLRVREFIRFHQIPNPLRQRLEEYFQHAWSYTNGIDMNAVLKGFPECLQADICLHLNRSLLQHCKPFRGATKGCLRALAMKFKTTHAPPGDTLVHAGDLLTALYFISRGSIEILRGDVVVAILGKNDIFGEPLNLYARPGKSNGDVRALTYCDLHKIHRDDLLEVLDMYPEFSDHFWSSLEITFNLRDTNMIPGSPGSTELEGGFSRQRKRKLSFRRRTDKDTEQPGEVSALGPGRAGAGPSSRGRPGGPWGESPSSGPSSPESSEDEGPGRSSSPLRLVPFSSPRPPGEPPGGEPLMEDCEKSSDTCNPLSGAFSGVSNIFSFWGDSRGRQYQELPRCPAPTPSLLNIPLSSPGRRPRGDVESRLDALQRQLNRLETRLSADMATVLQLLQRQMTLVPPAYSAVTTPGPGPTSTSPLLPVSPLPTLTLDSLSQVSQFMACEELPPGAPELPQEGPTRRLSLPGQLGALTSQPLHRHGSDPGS

Plasmodium falciparum [17] = assay: Antimalarial activity against Plasmodium falciparum W2 infected in human erythrocytes assessed as decrease in parasitemia after 72 hrs; format: functional, organism-based; details: W2, 72 h
in vitro [18] = details: rat, microsomes
Plasmodium falciparum [19] = assay: Antimalarial activity against Plasmodium falciparum 3D7 infected in human erythrocytes assessed as decrease in parasitemia after 72 hrs; format: functional, organism-based; details: 3D7, 72 h
in vitro [20] = details: mouse, microsomes
in vitro [21] = details: human, microsomes
in vitro [22] = details: human, Caco-2; remark: listed apart in the source
Cytochrome P450 2C19 = Cytochrome P450 2C19 (Homo sapiens, UniProt P33261); assay: Inhibition of CYP 2C19; format: ADME
Cytochrome P450 2C19, sequence (P33261 whole entry): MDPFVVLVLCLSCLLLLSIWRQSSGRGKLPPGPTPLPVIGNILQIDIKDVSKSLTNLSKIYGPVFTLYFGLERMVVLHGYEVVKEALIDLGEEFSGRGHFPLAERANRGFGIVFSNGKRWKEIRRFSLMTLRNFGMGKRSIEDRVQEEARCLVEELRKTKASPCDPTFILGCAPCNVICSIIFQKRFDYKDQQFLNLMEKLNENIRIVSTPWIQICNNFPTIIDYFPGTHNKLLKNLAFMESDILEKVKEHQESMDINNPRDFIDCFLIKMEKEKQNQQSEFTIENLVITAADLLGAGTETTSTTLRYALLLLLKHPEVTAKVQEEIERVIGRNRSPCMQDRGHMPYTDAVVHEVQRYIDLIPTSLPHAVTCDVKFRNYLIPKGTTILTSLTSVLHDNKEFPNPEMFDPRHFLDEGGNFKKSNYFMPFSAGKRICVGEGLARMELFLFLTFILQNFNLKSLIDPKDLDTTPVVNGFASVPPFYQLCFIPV

[23] = Cytotoxicity against human Hep2 cells; format: cell-based; details: HEp-2 cells, read-out: TC50 (the source's name)
[24] = Selectivity index, ratio TC50 for CHO cells to IC50 for Plasmodium falciparum; format: functional
Cytochrome P450 3A4 = Cytochrome P450 3A4 (Homo sapiens, UniProt P08684); assay: Inhibition of CYP 3A4; format: ADME
Cytochrome P450 3A4, sequence (P08684 whole entry): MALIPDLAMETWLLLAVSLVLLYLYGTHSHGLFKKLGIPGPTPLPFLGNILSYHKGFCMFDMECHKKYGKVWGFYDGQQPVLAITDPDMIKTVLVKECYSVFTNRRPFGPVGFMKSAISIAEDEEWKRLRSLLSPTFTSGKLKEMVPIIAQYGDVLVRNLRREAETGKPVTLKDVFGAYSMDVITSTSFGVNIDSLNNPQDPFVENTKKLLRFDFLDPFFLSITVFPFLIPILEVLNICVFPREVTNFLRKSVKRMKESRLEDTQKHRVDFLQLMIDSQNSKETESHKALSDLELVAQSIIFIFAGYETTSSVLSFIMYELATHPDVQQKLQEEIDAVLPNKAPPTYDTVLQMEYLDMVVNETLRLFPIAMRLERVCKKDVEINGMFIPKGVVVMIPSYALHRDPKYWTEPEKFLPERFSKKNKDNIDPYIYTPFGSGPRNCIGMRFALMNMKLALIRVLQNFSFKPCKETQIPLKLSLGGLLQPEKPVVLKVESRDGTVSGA

[25] = Clearance in male BALB/c mouse at 5 mg/kg, iv by LC/MS/MS analysis; format: ADME, organism-based; parameters: dose 5 mg/kg, route intravenous; details: in vivo
Method in brief: (§1)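 Male Balb/c mice, n = 3 per group, dosed iv via lateral tail vein at 5 mg/kg and 2 mL/kg. Vehicle 2.5 mg/mL in 75% PEG300/25% DSW, filtered. Six serial retro-orbital blood samples up to 24 h, heparinized plasma. Plasma extracted with acetonitrile/methanol (3:1) plus internal standard for LC/MS/MS (positive ESI, MRM). Noncompartmental analysis.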

[26] = Ratio of drug level in blood to plasma of female CD1 mouse; format: ADME; details: blood and plasma
[27] = Half-life in male BALB/c mouse at 5 mg/kg, iv by LC/MS/MS analysis; format: ADME, organism-based; parameters: dose 5 mg/kg, route intravenous; details: in vivo
Method in brief: as §1

[28] = Cytotoxicity against human HuH7 cells; format: cell-based; details: Huh-7 cells, read-out: TC50 (the source's name)
[29] = Oral bioavailability in male BALB/c mouse at 20 mg/kg by LC/MS/MS analysis; format: ADME, organism-based; details: in vivo
Method in brief: (§2)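 Male Balb/c mice, n = 3 per group, given 20 mg/kg orally at 8 mL/kg. Vehicle 2.5 mg/mL in 75% PEG300/25% DSW, filtered. Six serial retro-orbital blood samples up to 24 h, heparinized plasma. Plasma extracted with acetonitrile/methanol (3:1) plus internal standard; LC/MS/MS quantitation by positive ESI MRM. Noncompartmental analysis; values normalized to 30 mg/kg. F = (AUCpo·dose iv)/(AUCiv·dose po).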

[30] = Selectivity index, ratio TC50 for human 293T cells to IC50 for Plasmodium falciparum; format: functional
Cytochrome P450 2D6 = Cytochrome P450 2D6 (Homo sapiens, UniProt P10635); assay: Inhibition of CYP 2D6; format: ADME
Cytochrome P450 2D6, sequence (P10635 whole entry): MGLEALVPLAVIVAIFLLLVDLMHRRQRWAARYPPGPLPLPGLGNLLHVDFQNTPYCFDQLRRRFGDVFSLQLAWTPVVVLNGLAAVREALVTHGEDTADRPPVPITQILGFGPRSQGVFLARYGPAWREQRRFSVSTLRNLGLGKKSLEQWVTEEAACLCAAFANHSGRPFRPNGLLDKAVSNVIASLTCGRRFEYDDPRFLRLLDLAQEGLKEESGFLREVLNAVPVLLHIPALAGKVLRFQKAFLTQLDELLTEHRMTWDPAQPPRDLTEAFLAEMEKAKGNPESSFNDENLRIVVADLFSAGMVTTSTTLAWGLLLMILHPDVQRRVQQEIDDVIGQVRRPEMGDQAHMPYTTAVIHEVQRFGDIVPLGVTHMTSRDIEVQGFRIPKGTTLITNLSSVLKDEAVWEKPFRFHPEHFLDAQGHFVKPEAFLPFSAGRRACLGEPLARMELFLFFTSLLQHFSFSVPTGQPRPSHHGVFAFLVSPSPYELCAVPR

[31] = Cytotoxicity against human 293T cells; format: cell-based; details: HEK-293T cells, read-out: TC50 (the source's name)
[32] = Genotoxicity in micronucleus assessed as arrest at cytokinesis stage by micronucleus assay
Mus musculus [33] = assay: AUC (0 to infinity) in male BALB/c mouse at 20 mg/kg, po by LC/MS/MS analysis; format: ADME, organism-based, Plasma; parameters: time infinity, dose 20 mg/kg, route oral; details: in vivo
Method in brief: as §2

[34] = Selectivity index, ratio TC50 for human HuH7 cells to IC50 for Plasmodium falciparum; format: functional, Huh-7
[35] = Cytotoxicity against human HeLa cells; format: cell-based; details: read-out: TC50 (the source's name)
[36] = Tmax in male BALB/c mouse at 20 mg/kg, po by LC/MS/MS analysis; format: ADME, organism-based; parameters: dose 20 mg/kg, route oral; details: in vivo
Method in brief: as §2

Plasmodium berghei [37] = assay: Antimalarial activity against GFP-tagged Plasmodium berghei ANKA infected in NMRI mouse assessed as mouse survival at 30 mg/kg, po QD administered 24 hrs post infection for 3 days measured on day 30 post infection; format: functional
[38] = Volume of distribution in male BALB/c mouse at 5 mg/kg, iv by LC/MS/MS analysis; format: ADME, organism-based; parameters: dose 5 mg/kg, route intravenous; details: in vivo
Method in brief: as §1

[39] = AUC (0 to infinity) in male BALB/c mouse at 5 mg/kg, iv by LC/MS/MS analysis; format: ADME, organism-based; parameters: time infinity, dose 5 mg/kg, route intravenous; details: plasma
Method in brief: as §1

[40] = Selectivity index, ratio TC50 for human HeLa cells to IC50 for Plasmodium falciparum; format: functional
[41] = Cytotoxicity against mouse BAF3 cells; format: cell-based; details: read-out: TC50 (the source's name)
Salmonella typhimurium = assay: Genotoxicity in Salmonella Typhimurium by Ames test; format: toxicity, organism-based; details: salmonella enterica subsp. enterica serovar typhimurium
[42] = Selectivity index, ratio TC50 for mouse BAF3 cells to IC50 for Plasmodium falciparum; format: functional
Cytochrome P450 2C9 = Cytochrome P450 2C9 (Homo sapiens, UniProt P11712); assay: Inhibition of CYP 2C9; format: ADME
Cytochrome P450 2C9, sequence (P11712 whole entry): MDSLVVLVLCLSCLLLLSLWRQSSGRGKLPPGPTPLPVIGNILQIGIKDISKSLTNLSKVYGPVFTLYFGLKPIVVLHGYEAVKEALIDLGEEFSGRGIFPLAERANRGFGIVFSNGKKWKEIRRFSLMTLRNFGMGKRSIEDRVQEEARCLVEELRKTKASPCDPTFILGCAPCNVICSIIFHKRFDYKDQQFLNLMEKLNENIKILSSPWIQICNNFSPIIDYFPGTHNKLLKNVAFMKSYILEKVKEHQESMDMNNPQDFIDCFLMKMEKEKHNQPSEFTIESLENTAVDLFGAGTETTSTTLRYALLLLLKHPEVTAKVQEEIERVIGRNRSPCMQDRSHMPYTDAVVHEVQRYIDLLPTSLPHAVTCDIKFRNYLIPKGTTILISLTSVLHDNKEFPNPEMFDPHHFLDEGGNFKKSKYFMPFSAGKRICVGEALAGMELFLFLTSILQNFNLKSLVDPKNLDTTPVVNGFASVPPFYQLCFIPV

[43] = Selectivity index, ratio TC50 for human Hep2 cells to IC50 for Plasmodium falciparum; format: functional, HEp-2
[44] = Cytotoxicity against Cricetulus griseus CHO cells; format: cell-based; details: chinese hamster, read-out: TC50 (the source's name)
Mus musculus [45] = assay: Cmax in male BALB/c mouse at 20 mg/kg, po by LC/MS/MS analysis; format: ADME, organism-based; parameters: dose 20 mg/kg, route oral; details: in vivo
Method in brief: as §2

[46] = Half life in male BALB/c mouse at 20 mg/kg, po by LC/MS/MS analysis; format: ADME, organism-based; parameters: dose 20 mg/kg, route oral; details: in vivo
Method in brief: as §2

Cytochrome P450 1A2 = molecular target: T1, Cytochrome P450 1A2 (Homo sapiens, UniProt P05177); assay: Inhibition of CYP 1A2; format: ADME
T1 sequence (P05177 whole entry): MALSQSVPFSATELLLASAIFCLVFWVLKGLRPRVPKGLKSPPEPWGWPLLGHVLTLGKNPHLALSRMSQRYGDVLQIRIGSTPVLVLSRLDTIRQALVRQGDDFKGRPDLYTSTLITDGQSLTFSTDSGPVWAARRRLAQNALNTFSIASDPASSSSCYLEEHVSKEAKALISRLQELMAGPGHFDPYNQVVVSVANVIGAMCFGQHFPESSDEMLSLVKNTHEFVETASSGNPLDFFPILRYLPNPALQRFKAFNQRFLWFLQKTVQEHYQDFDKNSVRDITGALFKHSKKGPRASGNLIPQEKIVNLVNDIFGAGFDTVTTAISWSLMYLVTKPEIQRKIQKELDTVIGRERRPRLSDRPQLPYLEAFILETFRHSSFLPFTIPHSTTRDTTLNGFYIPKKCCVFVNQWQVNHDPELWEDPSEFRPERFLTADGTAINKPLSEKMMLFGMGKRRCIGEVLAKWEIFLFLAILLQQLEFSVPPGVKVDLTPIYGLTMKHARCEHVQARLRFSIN

[47] = Ratio of drug level in blood to plasma of male BALB/c mouse; format: ADME; details: blood and plasma

CC(C)(N)C(=O)N1CCn2c(nc(-c3ccc(F)cc3)c2Nc2ccc(Cl)cc2)C1
permeability [1]: 89%
Tmax [2]: 1 h
half-life (in vivo [3]): 37.6 h
Activity (Plasmodium berghei [4]): 99.5%
Survival (Plasmodium berghei [5]): 6 days
Vd (in vivo [6]): 40.5 L/kg
half-life (in vivo [7]): 8.7 h
Cmax [8]: 749 nM
Papp A→B (in vitro [9]): 1.46 ×10⁻⁶ cm/s
AUC(0-inf) (in vivo [10]): 28.3 µM·h
F (Mus musculus [11]): 158%
AUC(0-inf) (in vivo [12]): 2.98 µM·h
clearance (in vivo [13]): 65.2 mL/min/kg
Activity (Plasmodium berghei [14]): 98%
Survival (Plasmodium berghei [15]): 13 days
IC50 [16]: 2.3 µM
IC50 (Plasmodium falciparum [17]): 0.024 µM
hepatic extraction ratio (in vitro [18]): 0.43
IC50 (Plasmodium falciparum [19]): 0.03 µM
hepatic extraction ratio (in vitro [20]): 0.17
hepatic extraction ratio (in vitro [21]): 0.54
Papp B→A (in vitro [22]): 1.86 ×10⁻⁶ cm/s

CC(C)(N)C(=O)N1CCn2c(nc(-c3ccc(F)cc3)c2Nc2ccc(F)c(F)c2)C1
permeability [1]: 86%
IC50 (Cytochrome P450 2C19): > 8.9 µM
CC50 [23]: > 12 µM
Selectivity Index [24]: >100
Survival (Plasmodium berghei [5]): 7.7 days
IC50 (Cytochrome P450 3A4): > 8.9 µM
clearance [25]: 27.7 mL/min/kg
blood plasma ratio [26]: > 1
Papp A→B (in vitro [9]): 0.14 ×10⁻⁶ cm/s
half-life [27]: 7.7 h
CC50 [28]: > 12 µM
bioavailability [29]: 76%
Selectivity Index [30]: >100
IC50 (Cytochrome P450 2D6): > 8.9 µM
CC50 [31]: > 12 µM
Activity (Plasmodium berghei [14]): 99.4%
Activity [32]: Non-toxic
Survival (Plasmodium berghei [15]): 17 days
AUC (Mus musculus [33]): 31.758 µM·h
Selectivity Index [34]: >100
CC50 [35]: > 12 µM
Tmax [36]: 1.67 h
Survival (Plasmodium berghei [37]): 17.7 days
Vd [38]: 14 L/kg
IC50 [16]: 4.8 µM
IC50 (Plasmodium falciparum [17]): 0.036 µM
hepatic extraction ratio (in vitro [18]): 0.12
AUC(0-inf) [39]: 7 µM·h
Selectivity Index [40]: >100
IC50 (Plasmodium falciparum [19]): 0.044 µM
CC50 [41]: > 12 µM
Activity (Salmonella typhimurium): Non-toxic
Selectivity Index [42]: >100
hepatic extraction ratio (in vitro [20]): 0.17
hepatic extraction ratio (in vitro [21]): 0.39
IC50 (Cytochrome P450 2C9): > 8.9 µM
Selectivity Index [43]: >100
Papp B→A (in vitro [22]): 1.03 ×10⁻⁶ cm/s
CC50 [44]: > 12 µM
Cmax (Mus musculus [45]): 1940 nM
half-life [46]: 7.7 h
IC50 (Cytochrome P450 1A2): > 8.9 µM
blood plasma ratio [47]: > 1
